How the values were obtained:
[1] = Induction of microtubule depolymerization in rat A10 cells by indirect immunofluorescence method; type: cell-based
Method in brief: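 A-10 cells, which arrest in interphase, used to score loss of interphase microtubules. EC50 values calculated per an earlier method, minimum of three independent experiments.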

[2] = Antiproliferative activity against human SKOV3-MDR1-M6/6 cells by SRB assay; type: functional
[3] = tested on: HeLa; assay: Antiproliferative activity against human HeLa cells by SRB assay; type: functional, cell-based
[4] = tested on: EKVX; assay: Growth inhibition of human EKVX cells incubated for 48 hrs by sulforhodamine B assay; type: functional
[5] = tested on: NCI-H226; assay: Growth inhibition of human NCI-H226 cells incubated for 48 hrs by sulforhodamine B assay; type: functional; conditions: NCI-H226, 48 h
[6] = tested on: NCI-H322M; assay: Growth inhibition of human NCI-H322M cells incubated for 48 hrs by sulforhodamine B assay; type: functional
[7] = tested on: SNB-19; assay: Growth inhibition of human SNB19 cells incubated for 48 hrs by sulforhodamine B assay; type: functional; conditions: SNB-19, 48 h
[8] = tested on: SNB-75; assay: Growth inhibition of human SNB75 cells incubated for 48 hrs by sulforhodamine B assay; type: functional; conditions: SNB-75, 48 h
[9] = tested on: CAKI-1; assay: Growth inhibition of human Caki1 cells incubated for 48 hrs by sulforhodamine B assay; type: functional; conditions: CAKI-1, 48 h
[10] = tested on: SN12C; assay: Growth inhibition of human SN12C cells incubated for 48 hrs by sulforhodamine B assay; type: functional
[11] = tested on: COLO 205; assay: Growth inhibition of human COLO205 cells incubated for 48 hrs by sulforhodamine B assay; type: functional; conditions: COLO 205, 48 h
[12] = tested on: HCC 2998; assay: Growth inhibition of human HCC2998 cells incubated for 48 hrs by sulforhodamine B assay; type: functional; conditions: HCC 2998, 48 h
[13] = tested on: KM12; assay: Growth inhibition of human KM12 cells incubated for 48 hrs by sulforhodamine B assay; type: functional; conditions: KM12, 48 h
[14] = tested on: SW-620; assay: Growth inhibition of human SW620 cells incubated for 48 hrs by sulforhodamine B assay; type: functional; conditions: SW-620, 48 h
[15] = tested on: IGROV-1; assay: Growth inhibition of human IGROV1 cells incubated for 48 hrs by sulforhodamine B assay; type: functional; conditions: IGROV-1, 48 h
[16] = tested on: OVCAR-4; assay: Growth inhibition of human OVCAR4 cells incubated for 48 hrs by sulforhodamine B assay; type: functional; conditions: OVCAR-4, 48 h
[17] = tested on: OVCAR-5; assay: Growth inhibition of human OVCAR5 cells incubated for 48 hrs by sulforhodamine B assay; type: functional; conditions: OVCAR-5, 48 h
[18] = tested on: OVCAR-8; assay: Growth inhibition of human OVCAR8 cells incubated for 48 hrs by sulforhodamine B assay; type: functional; conditions: OVCAR-8, 48 h
[19] = tested on: NCI/ADR-RES; assay: Growth inhibition of human NCI/ADR-RES cells incubated for 48 hrs by sulforhodamine B assay; type: functional
[20] = tested on: SK-MEL-2; assay: Growth inhibition of human SK-MEL-2 cells incubated for 48 hrs by sulforhodamine B assay; type: functional; conditions: SK-MEL-2, 48 h
[21] = tested on: MDA-MB-231; assay: Growth inhibition of human MDA-MB-231 cells incubated for 48 hrs by sulforhodamine B assay; type: functional; conditions: MDA-MB-231, 48 h
[22] = tested on: Hs-578T; assay: Growth inhibition of human Hs578T cells incubated for 48 hrs by sulforhodamine B assay; type: functional
[23] = tested on: MDA-MB-468; assay: Growth inhibition of human MDA-MB-468 cells incubated for 48 hrs by sulforhodamine B assay; type: functional; conditions: MDA-MB-468, 48 h
[24] = tested on: CCRF-CEM; assay: Growth inhibition of human CCRF-CEM cells incubated for 48 hrs by sulforhodamine B assay; type: functional
[25] = tested on: HL-60(TB); assay: Growth inhibition of human HL-60(TB) cells incubated for 48 hrs by sulforhodamine B assay; type: functional; conditions: HL-60, 48 h
[26] = tested on: K562; assay: Growth inhibition of human K562 cells incubated for 48 hrs by sulforhodamine B assay; type: functional; conditions: K562, 48 h
[27] = tested on: RPMI-8226; assay: Growth inhibition of human RPMI8226 cells incubated for 48 hrs by sulforhodamine B assay; type: functional; conditions: RPMI-8226, 48 h
[28] = tested on: MDA-MB-435 (human); assay: Antiproliferative activity against human MDA-MB-435 cells by SRB assay

CSc1ccc(N(C)c2nc(C)nc3c2CCC3)cc1
EC50 [1]: 13 nM
IC50 [2]: 9.3 nM
IC50 [3]: 7 nM
GI50 [4]: < 10 nM
GI50 [5]: < 10 nM
GI50 [6]: > 10000 nM
GI50 [7]: < 10 nM
GI50 [8]: < 10 nM
GI50 [9]: < 10 nM
GI50 [10]: < 10 nM
GI50 [11]: < 10 nM
GI50 [12]: < 10 nM
GI50 [13]: < 10 nM
GI50 [14]: < 10 nM
GI50 [15]: < 10 nM
GI50 [16]: < 10 nM
GI50 [17]: > 10000 nM
GI50 [18]: < 10 nM
GI50 [19]: < 10 nM
GI50 [20]: < 10 nM
GI50 [21]: < 10 nM
GI50 [22]: < 10 nM
GI50 [23]: < 10 nM
GI50 [24]: < 10 nM
GI50 [25]: < 10 nM
GI50 [26]: < 10 nM
GI50 [27]: < 10 nM
IC50 [28]: 4.6 nM

Source: ChEMBL document CHEMBL4219224, “Structure based drug design and in vitro metabolism study: Discovery of N-(4-methylthiophenyl)-N,2-dimethyl-cyclopenta[d]pyrimidine as a potent microtubule targeting agent” (Bioorg Med Chem, 2018)
